Experimental data as given in the RNAGym collection of RNA variant scans (doi:10.1002/anie.201605470).

B1: Osa-1-4 twister ribozyme (parent)
chain: CCGCCUAACACUGCCAAUGCCGGUCCCAAGCCCGGAUAAAAGUGGAGGGGGCGG

Variants of: B1
Assay: self-cleavage, relative activity (ratio to wild type); higher = more cleavage; co-transcriptional
How it was run: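 Values are relative activity: the fraction cleaved, normalised to wild type. A doped DNA template for a 54-nucleotide twister ribozyme from Oryza sativa had 97 % wild-type base and 1 % of each other base at the 48 positions downstream of the cleavage site. The RNA was transcribed in vitro for 2 h at 37 °C so that it could cleave itself co-transcriptionally, then sequenced deeply, with cleavage status scored from the presence or absence of upstream sequence in reads.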

Variant	self-cleavage
G50U G54U	0.52
G50U G54C	0.15
G50U G54A	0.79
G50A G54A	0.97
G50A G54C	0.99
G50A G54U	0.96
G50C G53C	0.06
G50C G53A	0.11
G50C G53U	0.11
G51A U37A	0.39
G51A U37G	0.78
G51A U37C	0.82
G49U U24A	0.04
G49U U24G	0.02
G49U U24C	0.04
C52G G23C	0.09
C52G G23U	0.14
C52G G23A	0.28
G50C U43C	0.45
G50C U43G	0.36
G50C U43A	0.75
C52G G54A	0.81
C52G G54C	0.91
C52G G54U	0.97

Variant	self-cleavage
G50C G54C	0.1
G50C G54U	0.32
G50C G54A	0.15
G51A U43G	0.1
G51A U43C	0.2
G51A U43A	0.25
C52G U18G	0.86
C52G U18C	0.93
C52G U18A	0.91
C52G G35C	0.36
C52G G35U	0.91
C52G G35A	0.84
G50A U18A	0.61
G50A U18C	0.45
G50A U18G	0.79
C52A U18G	0.82
C52A U18A	0.93
C52A U18C	0.93
G51U U18C	0.29
G51U U18A	0.31
G51U U18G	0.35
C52G G44A	0.98
C52G G44C	0.9
C52G G44U	0.9

Variant	self-cleavage
G51U G54A	0.25
G51U G54C	0.51
G51U G54U	0.4
G49U G50C	0.31
G49U G50U	0.21
G49U G50A	0.5
G51C U37G	0.18
G51C U37C	0.14
G51C U37A	0.08
C52A U12C	0.48
C52A U12A	0.71
C52A U12G	0.18
C52G G42C	0.22
C52G G42A	0.75
C52G G42U	0.14
C52A G22C	0.07
C52A G22U	0.17
C52A G22A	0.71
C52A G19A	0.42
C52A G19C	0.08
C52A G19U	0.2
C52A G13A	0.08
C52A G13C	0.04
C52A G13U	0.03

Variant	self-cleavage
C52G C9A	0.57
C52G C9G	0.86
C52G C9U	0.85
G49A U37G	0.27
G49A U37C	0.19
G49A U37A	0.13
G49C U43A	0.08
G49C U43G	0.04
G49C U43C	0.1
G49C G53C	0.03
G49C G53U	0.05
G49C G53A	0.06
G50A U37C	0.84
G50A U37A	0.38
G50A U37G	0.74
G49C G54C	0.05
G49C G54A	0.06
G49C G54U	0.08
G51U G53C	0.05
G51U G53A	0.19
G51U G53U	0.12
G49C U18C	0.05
G49C U18G	0.09
G49C U18A	0.05

Variant	self-cleavage
C52G G53C	0.24
C52G G53A	0.57
C52G G53U	0.44
G50C G51A	0.71
G50C G51C	0.08
G50C G51U	0.32
C52A G54A	0.69
C52A G54C	0.87
C52A G54U	0.89
G49C U24C	0.05
G49C U24G	0.01
G49C U24A	0.03
C52A G34C	0.21
C52A G34A	0.65
C52A G34U	0.39
G50A	0.76
G50U	1.02
G50C	1.03
G50U G51U	0.57
G50U G51A	0.66
G50U G51C	0.11
C52A G35A	0.8
C52A G35U	0.81
C52A G35C	0.22

Variant	self-cleavage
C52A U43C	0.5
C52A U43A	0.85
C52A U43G	0.37
C52A G30U	0.04
C52A G30A	0.04
C52A G30C	0.06
G50A U24G	0.02
G50A U24A	0.6
G50A U24C	0.64
C52A G49U	0.1
C52A G49A	0.21
C52A G49C	0.08
G49C G51C	0.04
G49C G51A	0.12
G49C G51U	0.08
G49U U37A	0.12
G49U U37G	0.3
G49U U37C	0.18
C52A U24G	0.04
C52A U24A	0.14
C52A U24C	0.18
G50U U12C	0.62
G50U U12G	0.47
G50U U12A	0.82

Variant	self-cleavage
G49C U12A	0.08
G49C U12C	0.04
G49C U12G	0.06
C52G G49A	0.2
C52G G49U	0.13
C52G G49C	0.07
G50U U24A	0.13
G50U U24G	0.02
G50U U24C	0.28
G51A	0.77
G51C	0.17
G51U	0.44
C52G G45U	0.14
C52G G45A	0.27
C52G G45C	0.1
G49A U43A	0.08
G49A U43G	0.08
G49A U43C	0.07
G51U U43C	0.11
G51U U43A	0.13
G51U U43G	0.08
G51U U37G	0.4
G51U U37A	0.15
G51U U37C	0.51

Variant	self-cleavage
C52A G45U	0.1
C52A G45A	0.26
C52A G45C	0.07
C52A C9A	0.55
C52A C9G	0.8
C52A C9U	0.82
G51A U12A	0.22
G51A U12C	0.22
G51A U12G	0.07
G50A G53A	0.94
G50A G53C	0.32
G50A G53U	0.9
G50A G51A	0.5
G50A G51C	0.12
G50A G51U	0.16
C52A G42U	0.11
C52A G42C	0.16
C52A G42A	0.68
C52A U37A	0.9
C52A U37C	1.02
C52A U37G	1.06
G49C G50C	0.17
G49C G50U	0.14
G49C G50A	0.2

Variant	self-cleavage
C52G G19U	0.27
C52G G19A	0.55
C52G G19C	0.14
C52A G48A	0.14
C52A G48C	0.1
C52A G48U	0.07
G51C U43G	0.06
G51C U43C	0.06
G51C U43A	0.06
G51A U24G	0.02
G51A U24A	0.08
G51A U24C	0.08
G50U U43C	0.68
G50U U43G	0.71
G50U U43A	0.92
G50U U37C	1.06
G50U U37G	1.04
G50U U37A	0.85
G51A U18A	0.62
G51A U18G	0.64
G51A U18C	0.46
G51U U12A	0.09
G51U U12C	0.08
G51U U12G	0.05

Variant	self-cleavage
C52A	1.02
C52G	1.01
C52G U12A	0.85
C52G U12G	0.32
C52G U12C	0.58
G50C U37C	1.05
G50C U37G	1.04
G50C U37A	0.78
G49U G51U	0.12
G49U G51C	0.06
G49U G51A	0.32
C52G G22U	0.35
C52G G22C	0.09
C52G G22A	0.75
G50C U18G	0.75
G50C U18C	0.95
G50C U18A	0.95
C52A G51C	0.43
C52A G51A	0.9
C52A G51U	0.48
G51U U24G	0.02
G51U U24C	0.05
G51U U24A	0.05
G51A G54U	0.83

Variant	self-cleavage
G51A G54A	0.85
G51A G54C	0.95
G49C	0.07
G49U	0.23
G51C U18C	0.13
G51C U18G	0.13
G51C U18A	0.12
C52G G34C	0.17
C52G G34U	0.42
C52G G34A	0.77
C52A G47U	0.21
C52A G47A	0.22
C52A G47C	0.1
G51A G53A	0.64
G51A G53U	0.17
G51A G53C	0.06
C52G G30U	0.05
C52G G30C	0.07
C52G G30A	0.06
G51C U24C	0.04
G51C U24A	0.04
G51C U24G	0.02
G50A U43G	0.15
G50A U43C	0.35

Variant	self-cleavage
G50A U43A	0.38
G49U G54U	0.26
G49U G54C	0.06
G49U G54A	0.1
C52G G50U	0.24
C52G G50A	0.85
C52G G50C	0.09
G51C G54C	0.34
G51C G54A	0.09
G51C G54U	0.12
G50U G53C	0.09
G50U G53A	0.61
G50U G53U	0.37
C52G G47C	0.11
C52G G47U	0.29
C52G G47A	0.28
G51C U12A	0.05
G51C U12C	0.04
G51C U12G	0.05
G51C G53U	0.06
G51C G53C	0.04
G51C G53A	0.07
C52A G23C	0.06
C52A G23U	0.09

Variant	self-cleavage
C52A G23A	0.17
C52A G50U	0.25
C52A G50C	0.14
C52A G50A	0.69
G49U U43C	0.04
G49U U43A	0.08
G49U U43G	0.06
G49C U37A	0.05
G49C U37G	0.08
G49C U37C	0.07
C52A G44A	0.98
C52A G44U	0.93
C52A G44C	0.96
G50U U18A	0.89
G50U U18G	0.8
G50U U18C	0.97
G49U U12G	0.07
G49U U12A	0.09
G49U U12C	0.04
C52G G48A	0.13
C52G G48C	0.1
C52G G48U	0.09
C52A G53U	0.8
C52A G53A	0.92

Variant	self-cleavage
C52A G53C	0.5
G49U U18G	0.29
G49U U18A	0.15
G49U U18C	0.16
G50A U12A	0.44
G50A U12C	0.37
G50A U12G	0.11
C52G G51A	0.84
C52G G51U	0.48
C52G G51C	0.41
G49U G53C	0.04
G49U G53U	0.07
G49U G53A	0.07
G50C U24G	0.02
G50C U24C	0.11
G50C U24A	0.08
G50C U12G	0.17
G50C U12A	0.35
G50C U12C	0.34
C52G G13C	0.07
C52G G13A	0.12
C52G G13U	0.06
